High-throughput results from PubChem.
The sample as a whole holds a higher share of hits than the screen did.
GASC1 inh: inhibitors of human demethylase GASC-1 KDM4C; GST-KDM4C 2-372, H3K9me3 peptide, LANCE TR-FRET; inhibition, % at 12.5 µM; 96,000 compounds, 0.15% hits;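 active = mean replicate inhibition above about 25%, with at least 55% of replicates also reaching it, limit read from the data, passing the limit was not always enough; inconclusive = only one of those two conditions met; inactive = neither condition met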
Target sequence (Q9H3R0 2-372 limits assumed): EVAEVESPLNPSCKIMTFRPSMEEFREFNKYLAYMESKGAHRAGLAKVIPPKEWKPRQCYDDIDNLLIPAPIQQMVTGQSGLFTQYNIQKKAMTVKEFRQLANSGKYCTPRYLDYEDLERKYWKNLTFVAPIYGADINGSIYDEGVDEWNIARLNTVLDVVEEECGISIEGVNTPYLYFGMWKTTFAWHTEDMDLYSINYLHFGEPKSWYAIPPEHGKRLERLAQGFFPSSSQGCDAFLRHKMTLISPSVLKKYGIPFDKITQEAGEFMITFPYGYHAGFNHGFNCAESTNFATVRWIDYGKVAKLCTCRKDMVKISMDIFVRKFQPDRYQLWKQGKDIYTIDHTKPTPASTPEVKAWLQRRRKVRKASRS
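Test system: N-terminal GST-fused human GASC-1 (KDM4C) fragment, residues 2-372; quantity: GASC-1 enzyme at 10 nM final in reaction; dosing: single dose; schedule: 30 min demethylation and 1 h detection at room temperature; signal: LANCE TR-FRET, excitation 340 nm, emissions 618 and 671 nm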
IDH1 R132H inh: blocks human IDH1 R132H reductase activity; inhibition, % at 10 µM; diaphorase/resazurin fluorescence, 60 min; O75874; 70,000 compounds, 0.18% hits; AID 624101; in the data active = inhibition above about 34%; inconclusive = no clear call, values can overlap the other calls; inactive = below about 11%
Target sequence (O75874 whole entry R132H): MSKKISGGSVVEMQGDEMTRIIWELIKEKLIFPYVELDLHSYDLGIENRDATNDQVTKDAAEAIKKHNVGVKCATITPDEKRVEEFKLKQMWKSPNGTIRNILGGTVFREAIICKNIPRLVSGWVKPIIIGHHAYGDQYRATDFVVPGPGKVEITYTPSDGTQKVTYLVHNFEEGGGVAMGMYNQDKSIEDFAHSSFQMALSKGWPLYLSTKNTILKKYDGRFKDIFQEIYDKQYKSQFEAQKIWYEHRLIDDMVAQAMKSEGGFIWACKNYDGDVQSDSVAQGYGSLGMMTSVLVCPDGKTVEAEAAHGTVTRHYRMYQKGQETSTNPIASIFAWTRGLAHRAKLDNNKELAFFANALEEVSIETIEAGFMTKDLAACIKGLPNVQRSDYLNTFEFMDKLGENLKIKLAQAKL
T cruzi growth-1: blocks T. cruzi growth in NIH3T3 culture; 77,000 compounds, 5.9% hits; inhibition, % at 8.34 µM; AID 624255; T. cruzi beta-gal in NIH3T3, GalScreen luminescence, 90 h;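 active = mean inhibition above about 93%, with at least 55% of replicates each passing it, limit read from the data, passing the limit was not always enough; inconclusive = only one of those two conditions holds; inactive = neither condition holds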
T cruzi growth-2: Trypanosoma cruzi proliferation inhibition; shares compounds with T cruzi growth-1; T. cruzi beta-gal in NIH3T3, GalScreen luminescence, 90 h; inhibition, % at 8.35 µM; 5,600 compounds, 72% hits;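 active = mean replicate inhibition above about 95% and at least 55% of replicates individually reaching it, limit read from the data; inconclusive = only one of the two criteria is met; inactive = neither criterion is met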
T cruzi growth-3: Trypanosoma cruzi proliferation inhibition | shares compounds with T cruzi growth-1 | AID 651740 | T. cruzi beta-gal in NIH3T3, GalScreen luminescence, 90 h | 5,600 compounds, 21% hits | inhibition, % at 2.09 µM;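 active = mean inhibition above about 95%, with at least 55% of replicates also reaching it, limit read from the data; inconclusive = meets just one of the two conditions; inactive = meets neither condition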
3T3 cytotox: kills mouse NIH/3T3 fibroblasts; cytotoxicity (signal decrease), % at 8.35 µM; 5,600 compounds, 14% hits; shares compounds with T cruzi growth-1; NIH/3T3 viability, CellTiter-Glo ATP luminescence, 90 h; AID 651742;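 active = mean signal decrease across replicates above about 35% based on untreated-well scatter, with enough replicates individually passing, limit read from the data; inconclusive = no rule stated though some were filed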
3T3 cytotox 2: kills mouse NIH/3T3 fibroblasts; shares compounds with T cruzi growth-1; NIH/3T3 viability, CellTiter-Glo ATP luminescence, 90 h; inhibition, % at 24.9 µM; 5,600 compounds, 56% hits; AID 651744;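 active = mean loss of cell viability signal at or above a set limit, and enough replicates individually reaching it; inconclusive = meets only the mean limit or only the replicate share; inactive = meets neither condition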
Large screens that a line does not name were inactive (follow-up assays come after a bar, where shown).

O=C(CCCN1C(=O)c2ccccc2C1=O)Nc1ccc(F)c(Cl)c1	none (no result: GASC1 inh, T cruzi growth-1)
C[C@@H]1CCCCO[C@@H](CN(C)Cc2ccc3c(c2)OCO3)[C@H](C)CN([C@H](C)CO)C(=O)c2cc(NC(=O)Nc3ccc(F)cc3)ccc2O1	T cruzi growth-1 inconclusive (no result: IDH1 R132H inh) | T cruzi growth-2 96.6 | T cruzi growth-3 100.3 | 3T3 cytotox inactive | 3T3 cytotox 2 104.1
COc1ccc(NC(=O)Nc2cccc3c2O[C@@H](CN(C)Cc2ccc(Cl)c(Cl)c2)[C@@H](C)CN([C@@H](C)CO)C3=O)cc1	T cruzi growth-1 122 | T cruzi growth-2 99 | T cruzi growth-3 inactive | 3T3 cytotox inactive | 3T3 cytotox 2 51
C[C@@H]1CCCCO[C@@H](CN(C)C(=O)C2CCCCC2)[C@@H](C)CN([C@H](C)CO)C(=O)c2cc(NC(=O)Nc3cccc4ccccc34)ccc2O1	none
C[C@@H]1CN([C@@H](C)CO)C(=O)c2ccccc2-c2ccccc2CO[C@H]1CN(C)C(=O)Nc1ccnc(N2CCOCC2)c1	T cruzi growth-1 109 | T cruzi growth-2 102 | T cruzi growth-3 inactive | 3T3 cytotox inactive | 3T3 cytotox 2 inactive
O=C(NC1CCCCC1)N[C@@H]1CC[C@@H](CCNS(=O)(=O)c2ccc(F)cc2)O[C@@H]1CO	none
COc1ccc(C2(CNC(=O)C3COc4ccccc4O3)CCCC2)cc1OC (stereo unspecified)	none (no result: GASC1 inh, T cruzi growth-1)
CCn1c2ccccc2n2c(SCC(=O)Nc3ccc(C)cc3)nnc12	none (no result: GASC1 inh, T cruzi growth-1)
C[C@@H]1CCCCO[C@H](CN(C)S(=O)(=O)c2ccc(Cl)cc2)[C@H](C)CN([C@H](C)CO)C(=O)c2cc(NS(=O)(=O)c3cccs3)ccc2O1	T cruzi growth-1 112.3 (no result: IDH1 R132H inh) | T cruzi growth-2 105.6 | T cruzi growth-3 96.3 | 3T3 cytotox inactive | 3T3 cytotox 2 inactive
COc1ccccc1S(=O)(=O)N(C)C[C@@H]1Oc2cc(C#CCC(C)C)ccc2S(=O)(=O)N([C@H](C)CO)C[C@@H]1C	none
C[C@@H]1CN([C@@H](C)CO)C(=O)c2cc(NS(=O)(=O)c3ccc(Cl)cc3)ccc2O[C@@H](C)CCCCO[C@@H]1CN(C)S(=O)(=O)c1cccs1	none (no result: IDH1 R132H inh)
Cc1ccc(S(=O)(=O)N(C)C[C@@H]2OCCCC[C@H](C)Oc3ccc(NC(=O)Nc4ccc5c(c4)OCO5)cc3C(=O)N([C@@H](C)CO)C[C@H]2C)cc1	none (no result: T cruzi growth-1)
O=C(CCCN1C(=O)c2cccc3cccc(c23)C1=O)Nc1ccccc1[N+](=O)[O-]	none (no result: GASC1 inh, T cruzi growth-1)
COC(=O)CCC(=O)Nc1ccc(C(N)=O)cc1	none (no result: GASC1 inh, T cruzi growth-1)
CCCNC(=O)N1[C@H](C#N)[C@H](c2ccc(-c3cccc(OC)c3)cc2)[C@@H]1CO	T cruzi growth-1 99 (no result: GASC1 inh, IDH1 R132H inh) | T cruzi growth-2 inactive | T cruzi growth-3 112 | 3T3 cytotox inactive | 3T3 cytotox 2 40
O=C(c1ccccc1)N1CC[C@@H]2[C@@H](CO)Nc3ccc(-c4ccc(F)cc4)cc3[C@@H]21	none (no result: IDH1 R132H inh)
Cc1noc(NS(=O)(=O)c2ccc(NC(=O)C3COc4ccccc4O3)cc2)c1C (stereo unspecified)	none (no result: GASC1 inh, T cruzi growth-1)
CC(C)CC#Cc1ccc([C@@H]2[C@H](CO)N3CCCCN(C(=O)c4ccc5c(c4)OCO5)C[C@@H]23)cc1	T cruzi growth-1 106 (no result: IDH1 R132H inh) | T cruzi growth-2 104 | T cruzi growth-3 inactive | 3T3 cytotox inactive | 3T3 cytotox 2 105
COC(=O)c1c(O)cc(C)cc1Oc1c(O)cc(OC)cc1CO	none (no result: GASC1 inh, T cruzi growth-1)
O=C(CN1CCOCC1)N1CCCCN2[C@H](CO)[C@H](c3ccc(/C=C/c4ccccc4)cc3)[C@H]2C1	T cruzi growth-1 99.9 (no result: IDH1 R132H inh) | T cruzi growth-2 96.6 | T cruzi growth-3 inactive | 3T3 cytotox inactive | 3T3 cytotox 2 105.1
O=C(C[C@H]1CC[C@H]2[C@@H](COC[C@@H](O)CN2S(=O)(=O)c2cccc(F)c2)O1)Nc1ccc(-c2ccccc2)cc1	none (no result: IDH1 R132H inh)
CCCC#Cc1ccc([C@H]2[C@@H](CO)N3CCCCN(CC4CCOCC4)C[C@@H]23)cc1	none (no result: IDH1 R132H inh)
O=C(c1cnccn1)N1CC[C@@H]2[C@H]1c1cc(-c3ccccc3F)ccc1N[C@@H]2CO	T cruzi growth-1 100.0 (no result: IDH1 R132H inh) | T cruzi growth-2 106.9 | T cruzi growth-3 inactive | 3T3 cytotox inactive | 3T3 cytotox 2 44.1
C[C@H]1CCCCO[C@H](CN(C)S(=O)(=O)c2ccc(Cl)cc2)[C@@H](C)CN([C@@H](C)CO)C(=O)c2cc(NC(=O)Cc3ccccc3)ccc2O1	T cruzi growth-1 112.0 (no result: IDH1 R132H inh) | T cruzi growth-2 103.3 | T cruzi growth-3 inactive | 3T3 cytotox inactive | 3T3 cytotox 2 inactive
COc1ccc(S(=O)(=O)N(C)C[C@H]2OCCCC[C@@H](C)Oc3ccc(NC(=O)Nc4ccc5c(c4)OCO5)cc3C(=O)N([C@H](C)CO)C[C@@H]2C)cc1	none
CO[C@@H](CN(C)S(=O)(=O)c1ccc(F)cc1)[C@@H](C)CN(Cc1ccccc1Cl)[C@H](C)CO	T cruzi growth-1 107 | T cruzi growth-2 inactive | T cruzi growth-3 inactive | 3T3 cytotox inactive | 3T3 cytotox 2 inconclusive
Cc1cc(NC(=O)C(C)n2cc([N+](=O)[O-])cn2)ccc1Br (stereo unspecified)	none (no result: GASC1 inh, T cruzi growth-1)
Cn1cnc(S(=O)(=O)N2CCCCN3[C@H](C2)[C@@H](c2ccc(-c4ccc(F)cc4)cc2)[C@@H]3CO)c1	none (no result: IDH1 R132H inh)
COc1ccccc1S(=O)(=O)N(C)C[C@H]1Oc2cc(C#CCC3CCCC3)ccc2S(=O)(=O)N([C@H](C)CO)C[C@H]1C	GASC1 inh 26, T cruzi growth-1 127 (no result: IDH1 R132H inh) | T cruzi growth-2 inactive | T cruzi growth-3 110 | 3T3 cytotox inactive | 3T3 cytotox 2 inactive
COCC#Cc1ccc2c(c1)O[C@@H](CN(C)C(=O)c1ccccc1F)[C@@H](C)CN([C@@H](C)CO)S2(=O)=O	none
CC1Oc2c3c(c4c(-c5ccccc5)cc(=O)oc4c2C(=O)C1C)OC(C)(C)C=C3 (stereo unspecified)	none (no result: GASC1 inh, T cruzi growth-1)
C[C@H](CO)N1C[C@H](C)[C@H](CN(C)Cc2ccc(C(=O)Nc3ccccc3N)cc2)Oc2ccc(NC(=O)Nc3ccc(C(F)(F)F)cc3)cc2CC1=O	none (no result: GASC1 inh, T cruzi growth-1)
C[C@@H]1CN([C@H](C)CO)S(=O)(=O)c2ccc(C#Cc3ccccn3)cc2O[C@H]1CN(C)Cc1ccccc1	T cruzi growth-1 106 | T cruzi growth-2 104 | T cruzi growth-3 inactive | 3T3 cytotox inactive | 3T3 cytotox 2 99
COc1ccccc1-c1ccc2c(c1)O[C@H](CN(C)C(=O)c1ccccc1)[C@H](C)CN([C@H](C)CO)S2(=O)=O	none
C[C@H](CO)N1C[C@H](C)[C@@H](CN(C)C(=O)Nc2ccc(F)cc2)OCCCC[C@H](C)Oc2ccc(NC(=O)Cc3ccccc3)cc2C1=O	T cruzi growth-1 98.0 (no result: IDH1 R132H inh) | T cruzi growth-2 inconclusive | T cruzi growth-3 inactive | 3T3 cytotox inactive | 3T3 cytotox 2 inactive
COc1cccc(C2CC(=O)NC(SCC(=O)Nc3ccccc3Cl)=C2C#N)c1OC (stereo unspecified)	none (no result: GASC1 inh, T cruzi growth-1)
CC(C)CC#Cc1ccc2c(c1)O[C@@H](CN(C)S(=O)(=O)c1ccc(F)cc1)[C@H](C)CN([C@H](C)CO)S2(=O)=O	none (no result: T cruzi growth-1)
